# Results published in ChEMBL document CHEMBL1124761, “Polyamine analogues with antitumor activity” (J Med Chem, 1990).
# Calls of active or inactive are those of the source. The rule behind the calls is not given here.
# How the values were obtained:
# L1210 [1] = test: Tested for the T/C (survival time treated/survival time control x 100) after intraperitoneal administration of 50 mg/Kg in 10 E 5 L1210 cells on day 0; not active; type: functional; details: Mus musculus
# [2] = Tested for in vitro half life period against polyamine oxidase after intraperitoneal administration; type: ADME; details: ip
# [3] = molecular target: Peroxisomal N(1)-acetyl-spermine/spermidine oxidase (Mus musculus) (UniProt Q8C0L6); test: Tested for the in vivo inhibitory activity against polyamine oxidase in mice at a dose of 1 mg/kg; type: functional, organism-based; parameters: dose 1 mg/kg
# In short: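 Mice received drug ip 24 h before sacrifice. Liver homogenised and polyamine oxidase activity assayed. Protein by Bradford method with BSA standard.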
# L1210 [4] = test: (§1) Antitumor activity against L1210 leukemia in BDF1 male mice at the dose of 5 mg/kg; type: functional, Mus musculus; parameters: unit not given here
# In short: (§2)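 BDF1 male mice were inoculated ip with 10^5 L1210 cells on day 0. Agents were given ip once daily on days 1-9, alone or with diallenylputrescine at 2.5 or 5.0 mg/kg. Mean survival time was reported ± SD (n=5). %T/C = treated survival/control survival × 100.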
# L1210 [5] = test: as §1; type: functional, Mus musculus
# In short: (§3)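 L1210 leukemia, 10^5 cells inoculated ip into BDF1 male mice on day 0. Analogue given ip once daily on days 1-9; where stated, diallenylputrescine (PAO inhibitor) was co-given at 2.5 or 5.0 mg/kg. Mean survival time ± SD (n=5). %T/C = treated survival time/control survival time × 100.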
# L1210 [6] = test: Tested for the T/C (survival time treated /survival time control x 100) after intraperitoneal administration of 5 mg/kg in 10 E 5 L1210 cells on day 0; type: functional, Mus musculus
# In short: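 Male BDF1 mice, in groups of six, were inoculated ip with 10^5 L1210 cells on day 0. Tetrahydrochloride salts were given at 5 mg/kg every 3 h (×4) on days 3-5. T/C = survival time treated/survival time control × 100.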
# L1210 [7] = test: (§4) Antitumor activity against L1210 leukemia in BDF1 male mice at the dose of 5 mg/kg when given with 2.5 mg/kg of diallenylputrescine; type: functional, Mus musculus; in short: as §3
# L1210 [8] = test: as §4; type: functional, Mus musculus; in short: as §2; remark: listed apart in the source
# L1210 [9] = test: Effect of 25 mg/kg putrescine coadministered with 25 mg/kg compound on the tumor cell concentration (L1210) of putrescine; type: functional, Mus musculus
# In short: (§5)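 BDF1 male mice bearing ip L1210 cells. Starting day 4, ip dosing with analogue, alone or with putrescine or spermidine, at the doses indicated. Killed 4 h after the final dose; tumour cells recovered by peritoneal lavage. Drug and polyamines quantified by HPLC, pmol/10^6 cells, mean of three determinations.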
# L1210 [10] = test: Effect of 25 mg/kg putrescine coadministered with 25 mg/kg compound on the tumor cell concentration (L1210) of compound; type: functional, Mus musculus; in short: as §5
# L1210 [11] = test: Effect of 25 mg/kg putrescine coadministered with 25 mg/kg compound on the tumor cell concentration (L1210) of spermine; type: functional, Mus musculus; in short: as §5
# L1210 [12] = test: Effect of 25 mg/kg putrescine coadministered with 25 mg/kg compound on the tumor cell concentration (L1210) of spermidine; type: functional, Mus musculus; in short: as §5
# L1210 [13] = test: Effect of 25 mg/kg putrescine or spermidine coadministered with 25 mg/kg compound on the tumor cell concentration (L1210) of putrescine; type: functional, Mus musculus; in short: as §5
# L1210 [14] = test: Modulation of the antitumor activity against L1210 Leukemia by 25 mg/kg ip days 1-7, 1 dose/day; type: functional, Mus musculus; details: route intraperitoneal
# L1210 [15] = test: Effect of 25 mg/kg putrescine or spermidine coadministered with 25 mg/kg compound on the tumor cell concentration (L1210) of spermine; type: functional, Mus musculus; in short: as §5
# L1210 [16] = test: Effect of 25 mg/kg putrescine or spermidine coadministered with 25 mg/kg compound on the tumor cell concentration (L1210) of compound; type: functional, Mus musculus; in short: as §5
# L1210 [17] = test: Modulation of the antitumor activity against L1210 Leukemia at 25 mg/kg along with 25 mg/kg spermidine days 1-7, 1 dose / day; type: functional, Mus musculus
# L1210 [18] = test: Modulation of the antitumor activity against L1210 Leukemia at 25 mg/kg along with 25 mg/kg putrescine days 1-7, 1 dose / day; type: functional, Mus musculus
# L1210 [19] = test: Effect of 25 mg/kg putrescine or spermidine coadministered with 25 mg/kg compound on the tumor cell concentration (L1210) of spermidine; type: functional, Mus musculus; in short: as §5
# L1210 [20] = test: Tested for the T/C (survival time treated /survival time control x 100) after intraperitoneal administration of 25 mg/kg in 10 E 5 L1210 cells on day 0; type: functional, Mus musculus
# L1210 [21] = test: Effect of 25 mg/kg spermidine coadministered with 25 mg/kg compound on the tumor cell concentration (L1210) of putrescine; type: functional, Mus musculus; in short: as §5
# L1210 [22] = test: Effect of 25 mg/kg spermidine coadministered with 25 mg/kg compound on the tumor cell concentration (L1210) of spermine; type: functional, Mus musculus; in short: as §5
# L1210 [23] = test: Effect of 25 mg/kg spermidine coadministered with 25 mg/kg compound on the tumor cell concentration (L1210) of compound; type: functional, Mus musculus; in short: as §5
# L1210 [24] = test: Effect of 25 mg/kg spermidine coadministered with 25 mg/kg compound on the tumor cell concentration (L1210) of spermidine; type: functional, Mus musculus; in short: as §5
# L1210 [25] = test: (§6) Antitumor activity against L1210 leukemia in BDF1 male mice at the dose of 10 mg/kg; type: functional, Mus musculus; in short: as §2
# L1210 [26] = test: (§7) Antitumor activity against L1210 leukemia in BDF1 male mice at the dose of 5 mg/kg when given with 5.0 mg/kg of diallenylputrescine; type: functional, Mus musculus; in short: as §3
# L1210 [27] = test: as §7; type: functional, Mus musculus; in short: as §2; remark: listed apart in the source
# L1210 [28] = test: as §6; type: functional, Mus musculus; in short: as §3; remark: listed apart in the source
# L1210 [29] = test: (§8) Antitumor activity against L1210 leukemia in BDF1 male mice at the dose of 10 mg/kg when given with 5.0 mg/kg of diallenylputrescine; type: functional, Mus musculus; in short: as §3
# L1210 [30] = test: as §8; type: functional, Mus musculus; in short: as §2; remark: listed apart in the source
# Chain of Peroxisomal N(1)-acetyl-spermine/spermidine oxidase (Mus musculus) (Q8C0L6 whole entry): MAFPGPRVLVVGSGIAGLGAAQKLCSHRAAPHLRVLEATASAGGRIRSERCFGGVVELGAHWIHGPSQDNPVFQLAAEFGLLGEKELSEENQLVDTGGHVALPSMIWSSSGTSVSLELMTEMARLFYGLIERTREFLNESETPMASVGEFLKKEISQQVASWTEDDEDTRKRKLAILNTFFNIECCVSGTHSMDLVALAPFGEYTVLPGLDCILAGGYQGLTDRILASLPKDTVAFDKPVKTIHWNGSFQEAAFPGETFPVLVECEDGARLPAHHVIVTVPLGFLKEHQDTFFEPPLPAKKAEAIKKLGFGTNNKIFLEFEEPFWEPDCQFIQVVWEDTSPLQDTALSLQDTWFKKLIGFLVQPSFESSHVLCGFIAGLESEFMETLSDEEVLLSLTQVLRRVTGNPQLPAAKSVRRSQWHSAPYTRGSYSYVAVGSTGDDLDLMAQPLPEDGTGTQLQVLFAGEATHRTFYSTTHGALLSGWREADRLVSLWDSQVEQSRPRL
structure (smiles),measurement,setting,value
NCCCCSCCCN,T/C,L1210 [1],inactive
CN(CCCN)CCCN,T/C,L1210 [1],inactive
C=C=CCNCCCNCCCNCC=C=C,T50,[2],4 min
same,T/C,L1210 [1],inactive
same,PAO activity (pM min-1 mg-1),[3],1
NCCCCCCCCN,T/C,L1210 [1],inactive
CC(N)CCNCCCCCCCCNCCC(C)N.Cl.Cl.Cl.Cl (centres undefined),Mean survival time,L1210 [4],13.3
same,T/C,L1210 [5],195%
same,T/C,L1210 [6],206%
same,T/C,L1210 [7],376%
same,Mean survival time,L1210 [8],25.6
NCCCS(=O)(=O)CCCN,T/C,L1210 [1],inactive
CCCCNCCCNCCCCCCCCNCCCNCCCC,T/C,L1210 [1],inactive
NCCCCN.NCCCNCCCCCCCCNCCCN,Effect,L1210 [9],120 pM (10e6*cells)-1
same,Effect,L1210 [10],520 pM (10e6*cells)-1
same,Effect,L1210 [11],799 pM (10e6*cells)-1
same,Effect,L1210 [12],1060 pM (10e6*cells)-1
NCCCNCCCOCCCNCCCN,T/C,L1210 [1],inactive
Cl.Cl.Cl.Cl.NCCCNCCCCCCCCNCCCN,Effect,L1210 [13],37.4 pM (10e6*cells)-1
same,Mean survival time,L1210 [14],16.2 days
same,Effect,L1210 [15],1110 pM (10e6*cells)-1
same,T/C,L1210 [6],350%
same,Effect,L1210 [16],580 pM (10e6*cells)-1
same,Mean survival time,L1210 [17],8.3 days
same,Mean survival time,L1210 [18],15 days
same,Effect,L1210 [19],1711 pM (10e6*cells)-1
NCCCNCCCN [NORSPERMIDINE],T/C,L1210 [20],179%
CN(CCCN)CCCCCCCCN(C)CCCN,T/C,L1210 [1],inactive
NCCCCCCCCNCCCN,T/C,L1210 [1],inactive
NCCCOCCCN,T/C,L1210 [1],inactive
c1ccc(CNCCCNCCCCCCCCNCCCNCc2ccccc2)cc1,T/C,L1210 [1],inactive
CC(CCN)NCCCCCCCCNC(C)CCN (centres undefined),T/C,L1210 [1],inactive
NCCCCNCCCN.NCCCNCCCCCCCCNCCCN,Effect,L1210 [21],51.7 pM (10e6*cells)-1
same,Effect,L1210 [22],817 pM (10e6*cells)-1
same,Effect,L1210 [23],114 pM (10e6*cells)-1
same,Effect,L1210 [24],2174 pM (10e6*cells)-1
C=C=CCNCCCCNCC=C=C,T50,[2],1 min
CCCNCCCNCCCCCCCCNCCCNCCC,T/C,L1210 [1],inactive
CNCCCNCCCCCCCCNCCCNC.Cl.Cl.Cl.Cl,Mean survival time,L1210 [4],11.4
same,Mean survival time,L1210 [25],13.8
same,T/C,L1210 [5],142%
same,T/C,L1210 [26],157%
same,T/C,L1210 [6],206%
same,Mean survival time,L1210 [27],12.6
same,T/C,L1210 [28],172%
same,T/C,L1210 [29],317%
same,Mean survival time,L1210 [30],25.4
CNCCCCCCCCNC,T/C,L1210 [1],inactive
NCCCSCCCN,T/C,L1210 [1],inactive
CN(C)CCCNCCCN(C)C,T/C,L1210 [1],inactive
CN(C)CCCNCCCCCCCCNCCCN(C)C,T/C,L1210 [1],inactive
CCNCCCNCCCCCCCCNCCCN.Cl.Cl.Cl.Cl,Mean survival time,L1210 [4],7.6
same,Mean survival time,L1210 [25],9
same,T/C,L1210 [5],100%
same,T/C,L1210 [26],105%
same,T/C,L1210 [6],145%
same,Mean survival time,L1210 [27],8.4
same,T/C,L1210 [28],112%
same,T/C,L1210 [29],155%
same,Mean survival time,L1210 [30],12.4
C=C=CCNCCCNCCCCCCCCNCCCNCC=C=C.Cl.Cl.Cl.Cl,T50,[2],2 min
same,T/C,L1210 [1],inactive
same,PAO activity,[3],4.1 pM/min
CCNCCCNCCCCCCCCNCCCNCC.Cl.Cl.Cl.Cl,Mean survival time,L1210 [4],9.8
same,Mean survival time,L1210 [25],9
same,T/C,L1210 [5],122%
same,T/C,L1210 [26],142%
same,T/C,L1210 [6],135%
same,Mean survival time,L1210 [27],11.4
same,T/C,L1210 [28],112%
same,T/C,L1210 [29],287%
same,Mean survival time,L1210 [30],23
NCCCCCCCN,T/C,L1210 [1],inactive
CNCCCNCCCNC,T/C,L1210 [1],inactive
